Data published in ChEMBL document CHEMBL1136168, “Novel 3-O-acyl mesquitol analogues as free-radical scavengers and enzyme inhibitors: synthesis, biological evaluation and structure-activity relationship” (Bioorg Med Chem Lett, 2003).

Legend:
[1] = Free radical scavenging assessed as DPPH color reduction
How it was run: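 DMSO sample mixed in microplate with 0.1 M Tris-HCl pH 7.4 and 0.5 mM DPPH in absolute ethanol. Incubated 20 min in the dark, A517 read. Scavenging taken as % decolorization versus solvent control. SC50 by linear regression from at least five concentrations in triplicate.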

[2] = Inhibition of yeast Alpha-glucosidase; design: species or system Saccharomyces cerevisiae
How it was run: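 Yeast α-glucosidase (0.74 u/mL) in 100 mM phosphate pH 7.0 with BSA and 0.20% sodium azide. DMSO sample incubated with enzyme 5 min, A405 zero read. Substrate added, 10 min at 26–28 °C, A405 re-read; increase used for % inhibition. Triplicates; IC50 by linear regression.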

[3] = biological target: T1, Xanthine dehydrogenase/oxidase (Homo sapiens, UniProt P47989); test: Inhibitory concentration against Xanthine oxidase; Not active at 50 ug/mL concentration; type: single protein
How it was run: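 DMSO sample preincubated 15 min with xanthine oxidase (1 u/mL stock) in […] phosphate buffer pH 7.5. Started with 0.15 mM xanthine, run 30 min at 29 °C, stopped with 1 N HCl, A290 read. Compound blanks had HCl added before enzyme. Triplicates; % inhibition versus solvent control; IC50 by linear regression.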

[4] = biological target: T1, Xanthine dehydrogenase/oxidase; test: Inhibition of Xanthine oxidase; type: single protein
How it was run: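 DMSO sample preincubated 15 min with xanthine oxidase (1 u/mL stock) in […] phosphate buffer pH 7.5. Started with 0.15 mM xanthine, run 30 min at 29 °C, stopped with 1 N HCl, A290 read. Triplicates; % inhibition versus solvent control; IC50 by linear regression.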

[5] = Free radical scavenging assessed as ABTS (2,2'-azinobis-(3-ethyl benz) thiazoline-6-sulfonic acid) color change
How it was run: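 ABTS radical cation made by reacting 7 mM ABTS diammonium salt with 2.45 mM potassium persulfate overnight in the dark at room temp, then diluted in PBS pH 7.4 to A734 about 0.70. Sample added to diluted ABTS, A734 read within 1 min. Triplicates with blanks and controls. SC50 by linear regression from at least five concentrations.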

T1 sequence (P47989 whole entry): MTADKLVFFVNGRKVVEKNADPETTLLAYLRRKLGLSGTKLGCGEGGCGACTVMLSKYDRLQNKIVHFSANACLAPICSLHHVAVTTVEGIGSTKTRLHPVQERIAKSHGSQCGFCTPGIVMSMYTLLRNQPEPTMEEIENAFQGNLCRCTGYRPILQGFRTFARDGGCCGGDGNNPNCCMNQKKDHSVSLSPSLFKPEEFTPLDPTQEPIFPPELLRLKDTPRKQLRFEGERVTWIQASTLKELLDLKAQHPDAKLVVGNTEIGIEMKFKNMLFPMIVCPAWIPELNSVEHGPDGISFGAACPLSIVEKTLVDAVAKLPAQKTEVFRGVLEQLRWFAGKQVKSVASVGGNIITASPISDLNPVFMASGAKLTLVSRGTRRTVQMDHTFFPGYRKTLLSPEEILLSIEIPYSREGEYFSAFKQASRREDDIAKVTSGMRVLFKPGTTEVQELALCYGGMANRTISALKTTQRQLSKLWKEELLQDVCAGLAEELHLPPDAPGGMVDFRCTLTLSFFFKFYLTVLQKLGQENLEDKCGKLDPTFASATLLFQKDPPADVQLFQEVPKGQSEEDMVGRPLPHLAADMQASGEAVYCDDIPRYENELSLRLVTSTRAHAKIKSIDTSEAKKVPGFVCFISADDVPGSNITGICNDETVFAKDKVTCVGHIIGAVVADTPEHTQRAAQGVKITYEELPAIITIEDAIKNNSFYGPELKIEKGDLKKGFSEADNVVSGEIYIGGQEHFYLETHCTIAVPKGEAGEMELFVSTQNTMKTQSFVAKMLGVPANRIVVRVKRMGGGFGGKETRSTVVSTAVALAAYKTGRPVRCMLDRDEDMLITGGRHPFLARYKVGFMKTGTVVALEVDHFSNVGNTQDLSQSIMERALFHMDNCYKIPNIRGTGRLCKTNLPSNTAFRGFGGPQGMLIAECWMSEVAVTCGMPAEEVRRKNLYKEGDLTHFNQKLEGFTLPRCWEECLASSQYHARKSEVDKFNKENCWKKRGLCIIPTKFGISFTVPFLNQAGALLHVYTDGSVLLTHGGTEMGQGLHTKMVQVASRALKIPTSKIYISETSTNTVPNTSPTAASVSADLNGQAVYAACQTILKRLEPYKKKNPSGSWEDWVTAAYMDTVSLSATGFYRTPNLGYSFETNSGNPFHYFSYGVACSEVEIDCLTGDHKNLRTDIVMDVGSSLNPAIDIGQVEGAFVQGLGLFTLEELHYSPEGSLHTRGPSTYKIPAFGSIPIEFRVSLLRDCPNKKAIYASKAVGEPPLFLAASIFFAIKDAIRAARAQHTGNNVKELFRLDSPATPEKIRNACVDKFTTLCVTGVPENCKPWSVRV

| SC50 [1] | IC50 [2] | IC50 [3] | IC50 [4] | SC50 [5] | Compound |
| --- | --- | --- | --- | --- | --- |
| 8.89 µM | 46.2 µM | – | 139 µM | 14.1 µM | CCCC(=O)O[C@@H]1Cc2ccc(O)c(O)c2O[C@H]1c1ccc(O)c(O)c1 |
| 6.72 µM | 82.3 µM | Not Active | – | 14.6 µM | Oc1ccc([C@@H]2Oc3c(ccc(O)c3O)C[C@H]2O)cc1O |
| 7.51 µM | 12.6 µM | – | 102 µM | 11.3 µM | CCCCCCCCCCCCCC(=O)O[C@@H]1Cc2ccc(O)c(O)c2O[C@H]1c1ccc(O)c(O)c1 |
| 11.5 µM | 77.8 µM | Not Active | – | – | O=C(O[C@@H]1Cc2ccc(O)c(O)c2O[C@H]1c1ccc(O)c(O)c1)c1ccccc1 |
| 7.15 µM | 46.3 µM | – | 150 µM | 13 µM | CC(=O)O[C@@H]1Cc2ccc(O)c(O)c2O[C@H]1c1ccc(O)c(O)c1 |
| 6.07 µM | 13.5 µM | – | 112 µM | 17.5 µM | CCCCCCCCCC(=O)O[C@@H]1Cc2ccc(O)c(O)c2O[C@H]1c1ccc(O)c(O)c1 |
| 8.99 µM | 32.8 µM | Not Active | – | – | O=C(O[C@@H]1Cc2ccc(O)c(O)c2O[C@H]1c1ccc(O)c(O)c1)c1ccc(F)cc1 |
| 6.68 µM | 49.3 µM | – | 129 µM | 14.4 µM | CCCCCC(=O)O[C@@H]1Cc2ccc(O)c(O)c2O[C@H]1c1ccc(O)c(O)c1 |

More lines, now with the values behind:

| Compound | SC50 [1] | IC50 [2] | IC50 [3] | IC50 [4] | SC50 [5] |
| --- | --- | --- | --- | --- | --- |
| O=C(O[C@@H]1Cc2ccc(O)c(O)c2O[C@H]1c1ccc(O)c(O)c1)c1ccccc1Cl | 7.97 µM | 43.3 µM | Not Active | – | – |
| CCCCCCCCCCCCCCCC(=O)O[C@@H]1Cc2ccc(O)c(O)c2O[C@H]1c1ccc(O)c(O)c1 | 5.17 µM | 9.56 µM | – | 94.7 µM | 10.1 µM |
| Oc1cc(O)c2c(c1)O[C@H](c1ccc(O)c(O)c1)[C@H](O)C2 [(-)-EPICATECHIN] | 13.5 µM | 178 µM | Not Active | – | – |
| CC(C)(Sc1cc(C(C)(C)C)c(O)c(C(C)(C)C)c1)Sc1cc(C(C)(C)C)c(O)c(C(C)(C)C)c1 | 21.7 µM | – | – | – | – |
| CCCCCCCCCCCCCCCCCC(=O)O[C@@H]1Cc2ccc(O)c(O)c2O[C@H]1c1ccc(O)c(O)c1 | 9.43 µM | 54.5 µM | – | 156 µM | 17.8 µM |
| COc1ccc(C(=O)O[C@@H]2Cc3ccc(O)c(O)c3O[C@H]2c2ccc(O)c(O)c2)cc1 | 6.72 µM | 67.3 µM | Not Active | – | – |
| OC[C@H]1NC[C@H](O)[C@@H](O)[C@@H]1O [DUVOGLUSTAT] | – | 50 µM | – | – | – |
| Cc1c(C)c2c(c(C)c1O)CCC(C)(C(=O)O)O2 (stereo unspecified) | 15.9 µM | – | – | – | 1.82 µM |
